Laboratory results as given in ChEMBL document CHEMBL2331520, “Synthesis, surface tension properties and antibacterial activities of amphiphilic D-galactopyranose derivatives” (Eur J Med Chem, 2013).

What was measured:
[1] = test system: Geobacillus stearothermophilus; assay: Antibacterial activity against Bacillus stearothermophilus ATTC 12980 assessed as growth inhibition at 30 degC after 24 hrs by liquid broth dilution method; assay type: functional; settings: ATTC 12980, 24 h
Procedure, shortened: (§1)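 Strains kept at -80 °C in LB broth with 20% glycerol and grown from 1% (v/v) stock in nutritive broth (yeast extract 1 g/L, meat extract 2 g/L, peptone 5 g/L, NaCl 5 g/L) at 30 °C. Overnight culture adjusted to 0.5 McFarland (~1.5 × 10⁸ cfu/mL). Compound stock 1 g/L in DMSO, serially diluted in broth 1:2 to 1:512, mixed 1:1 with inoculum. Incubation 24 h, 150 rpm, 30 °C. OD600 read; MIC = lowest concentration with no OD increase in all replicates versus negative control.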

Pseudomonas aeruginosa = assay: Antibacterial activity against Pseudomonas aeruginosa CIP A22 assessed as growth inhibition at 30 degC after 24 hrs by liquid broth dilution method; assay type: functional; settings: CIP A22, 24 h; procedure, shortened: as §1
Enterobacter cloacae = assay: Antibacterial activity against Enterobacter cloacae ATCC 13047 assessed as growth inhibition at 30 degC after 24 hrs by liquid broth dilution method; assay type: functional; settings: ATCC 13047, 24 h; procedure, shortened: as §1
Citrobacter freundii = assay: Antibacterial activity against Citrobacter freundii ATCC 6750 assessed as growth inhibition at 30 degC after 24 hrs by liquid broth dilution method; assay type: functional; settings: ATCC 6750, 24 h; procedure, shortened: as §1
Staphylococcus aureus = assay: Antibacterial activity against Staphylococcus aureus subsp aureus CIP 53.154 assessed as growth inhibition at 30 degC after 24 hrs by liquid broth dilution method; assay type: functional; settings: CIP 53.154, 24 h; procedure, shortened: as §1
[2] = test system: Mycolicibacterium smegmatis; assay: Antibacterial activity against Mycobacterium smegmatis CIP 73.26 assessed as growth inhibition at 37 degC after 24 hrs by liquid broth dilution method; assay type: functional; settings: CIP 73.26, 24 h
Procedure, shortened: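 Inoculum at 0.5 McFarland (~1.5 × 10⁸ cfu/mL). DMSO stock (1 g/L) serially diluted in the same medium 1:2 to 1:512. Shaken 24 h at 150 rpm, 37 °C. MIC = lowest concentration with no OD600 rise in any replicate versus negative control.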

Sinorhizobium meliloti = assay: Antibacterial activity against Sinorhizobium meliloti Rm1021 assessed as growth inhibition at 30 degC after 24 hrs by liquid broth dilution method; assay type: functional; settings: Rm1021, 24 h; procedure, shortened: as §1
Micrococcus luteus = assay: Antibacterial activity against Micrococcus luteus CIP 53.45 assessed as growth inhibition at 30 degC after 24 hrs by liquid broth dilution method; assay type: functional; settings: CIP 53.45, 24 h; procedure, shortened: as §1
Escherichia coli = assay: Antibacterial activity against Escherichia coli ATCC 10536 assessed as growth inhibition at 30 degC after 24 hrs by liquid broth dilution method; assay type: functional; settings: ATCC 10536, 24 h; procedure, shortened: as §1
Dickeya chrysanthemi = assay: Antibacterial activity against Erwinia chrysanthemi EC3937 assessed as growth inhibition at 30 degC after 24 hrs by liquid broth dilution method; assay type: functional; settings: EC3937, 24 h; procedure, shortened: as §1
[3] = Critical micelle concentration of the compound by wilhelmy method; assay type: physicochemical
Procedure, shortened: (§2)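 Wilhelmy plate method at 293 K. Concentrated solution added stepwise from a syringe into ultrapure water, stirred gently 30 s after each addition, then equilibrium surface tension read. Each value is the mean of at least three measurements (SD within ±1.5% of mean). Transducer precision 0.1 mN/m; platinum plate flame-cleaned. Surface tension plotted against molar concentration to give CMC and γCMC.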

[4] = Gamma critical micelle concentration of the compound by wilhelmy method; assay type: physicochemical; procedure, shortened: as §2

CCCCCCCCOC[C@H]1O[C@@H]2OC(C)(C)O[C@@H]2[C@H]2OC(C)(C)O[C@H]21
≥ 250 µg/mL: MIC [1] | MIC (Pseudomonas aeruginosa) | MIC (Enterobacter cloacae) | MIC (Citrobacter freundii) | MIC (Staphylococcus aureus) | MIC [2] | MIC (Sinorhizobium meliloti) | MIC (Micrococcus luteus) | MIC (Escherichia coli) | MIC (Dickeya chrysanthemi)

CCCCCCCCCCCCOC[C@H]1O[C@@H]2OC(C)(C)O[C@@H]2[C@H]2OC(C)(C)O[C@H]21
≥ 250 µg/mL: MIC [1] | MIC (Pseudomonas aeruginosa) | MIC (Enterobacter cloacae) | MIC (Citrobacter freundii) | MIC (Staphylococcus aureus) | MIC [2] | MIC (Sinorhizobium meliloti) | MIC (Micrococcus luteus) | MIC (Escherichia coli) | MIC (Dickeya chrysanthemi)

CCCCCCCCCCCCOC[C@H]1O[C@H](O)[C@H](O)[C@@H](O)[C@H]1O
≥ 250 µg/mL: MIC [1] | MIC (Pseudomonas aeruginosa) | MIC (Enterobacter cloacae) | MIC (Citrobacter freundii) | MIC (Staphylococcus aureus) | MIC [2] | MIC (Sinorhizobium meliloti) | MIC (Micrococcus luteus) | MIC (Escherichia coli) | MIC (Dickeya chrysanthemi)
Not Active: CMC [3] | gammaCMC [4]

CCCCCCCCOCCCCOC[C@H]1O[C@@H]2OC(C)(C)O[C@@H]2[C@H]2OC(C)(C)O[C@H]21
125 µg/mL: MIC (Staphylococcus aureus)
62.5 µg/mL: MIC [1] | MIC (Pseudomonas aeruginosa) | MIC (Enterobacter cloacae) | MIC (Citrobacter freundii) | MIC [2] | MIC (Sinorhizobium meliloti) | MIC (Micrococcus luteus) | MIC (Escherichia coli) | MIC (Dickeya chrysanthemi)

CCCCCCCCOCC#CCOC[C@H]1O[C@@H]2OC(C)(C)O[C@@H]2[C@H]2OC(C)(C)O[C@H]21
62.5 µg/mL: MIC [1] | MIC (Pseudomonas aeruginosa) | MIC (Enterobacter cloacae) | MIC (Citrobacter freundii) | MIC [2] | MIC (Sinorhizobium meliloti) | MIC (Micrococcus luteus) | MIC (Escherichia coli) | MIC (Dickeya chrysanthemi)
125 µg/mL: MIC (Staphylococcus aureus)

CCCCCCCCOc1ccc(OC[C@H]2O[C@@H]3OC(C)(C)O[C@@H]3[C@H]3OC(C)(C)O[C@H]32)cc1
125 µg/mL: MIC (Pseudomonas aeruginosa) | MIC (Citrobacter freundii) | MIC (Staphylococcus aureus)
62.5 µg/mL: MIC [1] | MIC (Enterobacter cloacae) | MIC [2] | MIC (Sinorhizobium meliloti) | MIC (Micrococcus luteus) | MIC (Escherichia coli) | MIC (Dickeya chrysanthemi)

CCCCCCCCCCCCOCCCCOC[C@H]1O[C@@H]2OC(C)(C)O[C@@H]2[C@H]2OC(C)(C)O[C@H]21
15.6 µg/mL: MIC (Micrococcus luteus)
31.2 µg/mL: MIC [1] | MIC [2]
125 µg/mL: MIC (Staphylococcus aureus)
62.5 µg/mL: MIC (Pseudomonas aeruginosa) | MIC (Enterobacter cloacae) | MIC (Citrobacter freundii) | MIC (Sinorhizobium meliloti) | MIC (Escherichia coli) | MIC (Dickeya chrysanthemi)

CCCCCCCCCCCCOCC#CCOC[C@H]1O[C@@H]2OC(C)(C)O[C@@H]2[C@H]2OC(C)(C)O[C@H]21
125 µg/mL: MIC (Staphylococcus aureus)
15.6 µg/mL: MIC [1]
62.5 µg/mL: MIC (Pseudomonas aeruginosa) | MIC (Enterobacter cloacae) | MIC (Citrobacter freundii) | MIC [2] | MIC (Sinorhizobium meliloti) | MIC (Escherichia coli) | MIC (Dickeya chrysanthemi)

CCCCCCCCCCCCOc1ccc(OC[C@H]2O[C@@H]3OC(C)(C)O[C@@H]3[C@H]3OC(C)(C)O[C@H]32)cc1
62.5 µg/mL: MIC [1] | MIC (Enterobacter cloacae) | MIC (Citrobacter freundii) | MIC [2] | MIC (Sinorhizobium meliloti) | MIC (Escherichia coli) | MIC (Dickeya chrysanthemi)
31.2 µg/mL: MIC (Micrococcus luteus)
125 µg/mL: MIC (Pseudomonas aeruginosa) | MIC (Staphylococcus aureus)

CCCCCCCCOCCCCOC[C@H]1O[C@H](O)[C@H](O)[C@@H](O)[C@H]1O
62.5 µg/mL: MIC [1] | MIC (Pseudomonas aeruginosa) | MIC (Enterobacter cloacae) | MIC [2] | MIC (Sinorhizobium meliloti) | MIC (Micrococcus luteus) | MIC (Escherichia coli) | MIC (Dickeya chrysanthemi)
0.3 mmol/L: CMC [3]
30 mN/meter: gammaCMC [4]
125 µg/mL: MIC (Citrobacter freundii) | MIC (Staphylococcus aureus)

CCCCCCCCOCC#CCOC[C@H]1O[C@H](O)[C@H](O)[C@@H](O)[C@H]1O
0.06 mmol/L: CMC [3]
125 µg/mL: MIC (Pseudomonas aeruginosa) | MIC (Citrobacter freundii) | MIC (Staphylococcus aureus)
30 mN/meter: gammaCMC [4]
62.5 µg/mL: MIC [1] | MIC (Enterobacter cloacae) | MIC [2] | MIC (Sinorhizobium meliloti) | MIC (Micrococcus luteus) | MIC (Escherichia coli) | MIC (Dickeya chrysanthemi)

CCCCCCCCOc1ccc(OC[C@H]2O[C@H](O)[C@H](O)[C@@H](O)[C@H]2O)cc1
62.5 µg/mL: MIC [1] | MIC (Enterobacter cloacae) | MIC [2] | MIC (Sinorhizobium meliloti) | MIC (Micrococcus luteus) | MIC (Escherichia coli) | MIC (Dickeya chrysanthemi)
Not Active: CMC [3] | gammaCMC [4]
125 µg/mL: MIC (Pseudomonas aeruginosa) | MIC (Citrobacter freundii) | MIC (Staphylococcus aureus)

CCCCCCCCCCCCOCCCCOC[C@H]1O[C@H](O)[C@H](O)[C@@H](O)[C@H]1O
62.5 µg/mL: MIC (Pseudomonas aeruginosa) | MIC (Enterobacter cloacae) | MIC (Citrobacter freundii) | MIC [2] | MIC (Sinorhizobium meliloti) | MIC (Escherichia coli) | MIC (Dickeya chrysanthemi)
48 mN/meter: gammaCMC [4]
15.6 µg/mL: MIC (Micrococcus luteus)
31.2 µg/mL: MIC [1]
0.023 mmol/L: CMC [3]
125 µg/mL: MIC (Staphylococcus aureus)

CCCCCCCCCCCCOCC#CCOC[C@H]1O[C@H](O)[C@H](O)[C@@H](O)[C@H]1O
62.5 µg/mL: MIC (Pseudomonas aeruginosa) | MIC (Enterobacter cloacae) | MIC (Citrobacter freundii) | MIC (Staphylococcus aureus) | MIC [2] | MIC (Escherichia coli) | MIC (Dickeya chrysanthemi)
35 mN/meter: gammaCMC [4]
3.91 µg/mL: MIC (Micrococcus luteus)
31.2 µg/mL: MIC (Sinorhizobium meliloti)
0.032 mmol/L: CMC [3]
7.81 µg/mL: MIC [1]

CCCCCCCCCCCCOc1ccc(OC[C@H]2O[C@H](O)[C@H](O)[C@@H](O)[C@H]2O)cc1
125 µg/mL: MIC (Citrobacter freundii) | MIC (Staphylococcus aureus)
54 mN/meter: gammaCMC [4]
3.1 mmol/L: CMC [3]
62.5 µg/mL: MIC [1] | MIC (Pseudomonas aeruginosa) | MIC (Enterobacter cloacae) | MIC [2] | MIC (Sinorhizobium meliloti) | MIC (Micrococcus luteus) | MIC (Escherichia coli) | MIC (Dickeya chrysanthemi)

O=C(N[C@H](CO)[C@H](O)c1ccc([N+](=O)[O-])cc1)C(Cl)Cl [CHLORAMPHENICOL]
7.8 µg/mL: MIC (Citrobacter freundii)
1.95 µg/mL: MIC (Pseudomonas aeruginosa) | MIC [2]
3.9 µg/mL: MIC [1]
< 0.98 µg/mL: MIC (Enterobacter cloacae) | MIC (Staphylococcus aureus) | MIC (Sinorhizobium meliloti) | MIC (Micrococcus luteus) | MIC (Escherichia coli)
0.98 µg/mL: MIC (Dickeya chrysanthemi)
